PAFAH1B3 FP inh = PAFAH1B3 enzyme inhibitors, primary screen, biochemical, fluorescence polarization, human. inhibition, % at 3.39 µM. actives 0.28% (n = 340,000). AID 492972, 2010. recombinant PAFAH1B3, FP-rhodamine probe;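 active = inhibition above the screen-wide average of all tested compounds plus 3 SD, cut at about 25% in these data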;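 also: 0% = enzyme with DMSO only and 100% = wells lacking PAFAH1B3 protein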
Target sequence (Q15102 whole entry, looked up): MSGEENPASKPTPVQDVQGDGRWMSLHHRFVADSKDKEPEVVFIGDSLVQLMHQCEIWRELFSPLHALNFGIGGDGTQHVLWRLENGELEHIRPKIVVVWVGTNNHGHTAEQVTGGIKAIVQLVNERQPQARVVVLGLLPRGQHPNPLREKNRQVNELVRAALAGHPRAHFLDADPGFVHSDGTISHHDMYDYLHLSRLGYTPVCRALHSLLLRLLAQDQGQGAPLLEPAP
PAFAH2 inh = PAFAH2 enzyme inhibitors, primary screen, biochemical, fluorescence polarization, human; AID 492956, 2010; inhibition, % at 3.39 µM; recombinant PAFAH2, FP-rhodamine activity probe; actives 0.99% (n = 340,000); Platelet-activating factor acetylhydrolase 2, cytoplasmic (Homo sapiens), Q99487;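 active = inhibition above the mean over all tested compounds plus 3 SD, cut at about 30% in these data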;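 also: inhibitors block probe labeling of enzyme so polarization drops; 0% = enzyme with DMSO and 100% = wells lacking PAFAH2 protein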
pPAFAH inh = pPAFAH enzyme inhibitors, primary screen, biochemical, fluorescence polarization, human; Platelet-activating factor acetylhydrolase (Homo sapiens), Q13093; recombinant pPAFAH, FP-rhodamine probe fluorescence polarization; inhibition, % at 3.39 µM; actives 1.5% (n = 330,000);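 active = inhibition above the mean inhibition across the screen plus 3 SD, cut at about 25% in these data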;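 also: inhibitors block binding of the rhodamine activity-based probe so polarization drops; 0% = enzyme with DMSO and 100% = wells lacking pPAFAH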
PAFAH1B2 FP inh = PAFAH1B2 enzyme inhibitors, primary screen, biochemical, fluorescence polarization, human. actives 1.2% (n = 340,000). Platelet-activating factor acetylhydrolase IB subunit alpha2 (Homo sapiens), P68402. inhibition, % at 3.39 µM. recombinant PAFAH1B2, FP-rhodamine activity probe;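 active = inhibition above the mean of all tested compounds plus 3 SD, cut at about 24% in these data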;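 also: 0% = enzyme with DMSO and 100% = wells lacking PAFAH1B2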
Target sequence (P68402 whole entry, looked up): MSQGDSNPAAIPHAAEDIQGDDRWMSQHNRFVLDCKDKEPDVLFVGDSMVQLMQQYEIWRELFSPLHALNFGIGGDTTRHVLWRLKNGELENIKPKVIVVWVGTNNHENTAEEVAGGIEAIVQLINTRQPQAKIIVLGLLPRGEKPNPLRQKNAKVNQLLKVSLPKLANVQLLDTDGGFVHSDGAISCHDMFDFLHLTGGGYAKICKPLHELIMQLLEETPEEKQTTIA
NR3A LBD binder = binders of NR3A ligand-binding domain, primary screen, biophysical, differential scanning fluorimetry, uHTS; Glutamate receptor ionotropic, NMDA 3A (GRIN3A) ligand-binding domain; NR3A LBD differential scanning fluorimetry, Tm shift; 0% = protein alone, 100% = glycine-bound protein; actives 2.5% (n = 340,000); Tm shift relative to glycine control, % at 25 µM;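 active = melting temperature shift of at least 10% of the positive control shift, at one fixed dose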
UCH37 inh = inhibitors of human UCH37 deubiquitinase, primary screen, biochemical, Ub-AMC cleavage, fluorescence; inhibition, % (test concentration not listed); purified proteasome/UCH37; actives 0.33% (n = 330,000); Ubiquitin carboxyl-terminal hydrolase isozyme L5 (Homo sapiens), Q9Y5K5;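 active = mean inhibition over replicate wells above about 20%, limit read from the data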;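 also: 0% = compound-free wells with enzyme and 100% = wells lacking proteasome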
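system = Proteasome-associated human UCH37 deubiquitinase | amount = 0.15 nM proteasome as dispensed | medium = pH 7.4 Tris-HCl (50 mM) with ovalbumin, ATP-MgCl2, DTT | incubation = 30 min preincubation with enzyme, 25 min cleavage at room temperature | detection = AMC fluorescence 355/460 nm | read-out basis = percent inhibition | controls = no-proteasome and no-compound wells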
* = called active by the depositor; / = not tested or not shown. Most compounds without a hit are left out; they make up all but 4.8% or so of the library.

SMILES	PAFAH1B3 FP inh	PAFAH2 inh	pPAFAH inh	PAFAH1B2 FP inh	NR3A LBD binder	UCH37 inh
CCCCOc1ccc(C(=O)Nc2cc(C)c(OCC(=O)N3CCOCC3)c(C)c2)cc1	2	-3	-1	0	-2	4
CC(CC(=O)Nc1ccccc1Br)=NNC(=O)C(=O)N1CCCC1	/	/	/	/	/	-1
O=C(O)c1ccccc1NS(=O)(=O)c1ccc(NNC(=S)Nc2ccc(OC(F)F)cc2)c([N+](=O)[O-])c1	56*	70*	/	60*	6	9
COC(=O)C1CC(=NNS(=O)(=O)c2ccc(C)cc2)c2sccc2C1 (centres undefined)	/	/	/	/	/	7
Nc1ncnc2c1ncn2[C@@H]1O[C@H](CNS(=O)(=O)c2cc(S(=O)(=O)c3ccccc3)cs2)[C@@H](O)[C@H]1O	4	0	9	8	15*	-2
O=C(CN(Cc1ccco1)C(=O)CNS(=O)(=O)c1ccc(Cl)cc1)NCc1ccc(F)cc1	2	22	10	26*	2	1
O=C(Nc1cccc(NC(=O)c2cccc(F)c2)n1)c1cccc(F)c1	10	-12	-3	-1	12*	3
COC(=O)Cc1cc(=O)[nH]c(Nc2nc3ccccc3o2)n1	11	19	28*	3	4	4
Nc1nc(-c2cccc(F)c2)cs1	7	1	-2	45*	2	-1
O=C(Nc1ccc(F)cc1F)Nc1sccc1-c1nc2ccccc2s1	3	9	-1	-4	21*	-36
O=c1[nH]c2ccccc2c(=O)n1Cc1ccco1	1	7	-1	5	1	21*
O=C(O)COc1ccc(C=NNC(=O)C2CCCN2S(=O)(=O)c2ccc(Cl)cc2)cc1 (centres undefined)	/	/	/	/	/	-1
CCC(=O)Nc1c(C#N)c2nc3ccccc3nc2n1-c1ccc(C)cc1	6	3	/	3	2	-207
COc1ccc(C=NNC(=O)c2ccccc2O)cc1CN1CCOCC1	/	/	/	/	/	9
CC(SCc1ccccc1)C(=O)NN=Cc1cccs1 (centres undefined)	/	/	/	/	/	4
CCOc1cc(/C=C2/C(=O)NN(c3cccc(Cl)c3)C2=O)ccc1O	14	18	20	14	-1	10
COc1ccc2nc(NC(=O)CNS(=O)(=O)c3cccs3)sc2c1	0	2	2	1	4	2
CCOc1ccc(C=NNC(=O)c2nnn(-c3nonc3N)c2-c2cccs2)cc1	/	/	/	/	/	-237
CCC(=O)ON=C(N)c1ccc(Oc2cc(C)c(Cl)c(C)c2)c([N+](=O)[O-])c1	/	/	/	/	/	4
CCCCN(CCCNC(=O)C1CCN(S(=O)(=O)N2CCOCC2)CC1)c1ccccc1	-5	2	28*	2	-1	0
Nc1nc(-c2ccccc2)ns1	9	8	/	7	13*	/
CCCCCCNC(=O)CC(c1ccccc1)c1cc(Br)ccc1O (centres undefined)	-16	4	-6	-6	12*	2
COc1ccc(C(=NNc2ccccc2C(=O)O)c2ccccc2)cc1	/	/	/	/	/	7
Cc1ccc(-n2[nH]c(C)c(C=Nc3cccc(C)n3)c2=O)cc1	/	/	/	/	/	3
COc1ccc(CN2CCN(C(c3ccc(F)cc3)c3ccc(F)cc3)CC2)c(OC)c1OC	15	1	-1	1	13*	6
SMILES	PAFAH1B3 FP inh	PAFAH2 inh	pPAFAH inh	PAFAH1B2 FP inh	NR3A LBD binder	UCH37 inh
O=[N+]([O-])c1ccc(NN=Cc2ccccc2O)nc1	10	1	/	7	26*	0
O=C(COC(=O)C12CC3CC(CC(C3)C1)C2)Nc1nc2c(F)c(F)c(F)cc2s1	2	5	-4	3	29*	/
Cc1ccc(SCc2ccc(C(=O)Nc3cc([N+](=O)[O-])ccc3C)cc2)cc1	8	0	7	29*	-3	1
CN1CCN(C=Nc2c(C#N)cnn2Cc2ccccc2)CC1	/	/	/	/	/	4
Cc1cc(C=NNC(=O)c2ccsc2)c(C)n1-c1cnccn1	/	/	/	/	/	9
N#Cc1c(NC(=O)C2CC=CCC2C(=O)O)sc2c1CCCCCC2 (centres undefined)	4	6	-2	45*	1	6
O=C(CC1SC(=O)N(c2ccccc2)C1=O)Nc1ccc(Cl)cc1 (centres undefined)	2	-1	22	3	22*	4
C#CCOc1c(Br)cc(C=NNC(=O)CN2CCOCC2)cc1OCC	/	/	/	/	/	1
NC(=O)c1ccc(NC(=O)CN2C(=O)NC3(CCCCCCC3)C2=O)cc1	12	8	26*	3	1	2
Cn1c(=S)n(N=Cc2ccc3c(c2)OCO3)c2ccccc21	/	/	/	/	/	2
O=C(CCS(=O)(=O)c1ccccc1)Nc1ccc(-c2nc3ccccc3s2)c(O)c1	3	3	-7	0	15*	/
O=C(NCCc1c[nH]c2ccccc12)c1cc2sccc2n1Cc1ccccc1	4	-2	8	-6	0	4
Cc1cc(C)cc(NC(=O)C2CCCN2/C=C/C(=O)C(F)(F)F)c1 (centres undefined)	7	-4	-1	7	13*	8
CCC(=O)Oc1c(S(=O)(=O)c2ccc(C)cc2)c(C)nn1C(C)(C)C	4	5	1	1	15*	3
O=[N+]([O-])c1ccc(O)c(/C=N/NC(=S)Nc2ccc(Cl)cc2Cl)c1	23	45*	18	42*	4	/
Cc1ccc(N2C3=C(C(=O)CC(C)(C)C3)C(c3cn(C)nc3C)C3=C2CC(C)(C)CC3=O)cc1	1	4	27*	6	0	-51
Cc1nonc1C(=O)NN=Cc1ccc([N+](=O)[O-])o1	/	/	/	/	/	13
COc1cc(/C=C2/SC(=S)N(Cc3ccccc3)C2=O)ccc1O	-51	-64	-7	-50	20*	7
CCN(CC)c1ccc(C=NNC(=O)CNC(=O)c2cccnc2)cc1	/	/	/	/	/	-96
CCNc1nc(NCC)nc(NN=Cc2ccc([N+](=O)[O-])o2)n1	/	/	/	/	/	8
O=c1cc(-c2ccc(Cl)cc2)[nH]c2ccccc12	/	/	0	/	0	-8
COc1ccc(C(=O)COc2ccc(NC(C)=O)cc2)cc1	5	-8	0	-2	13*	-2
Cc1nn(-c2ccccc2)c(Cl)c1C=NNS(=O)(=O)c1ccc(Br)cc1	/	/	/	/	/	5
C/C(C=NNC(=O)c1cc(-c2ccc(C)o2)[nH]n1)=C\c1ccccc1	/	/	/	/	/	0
O=C(CSc1nnc(Cc2cccs2)n1-c1ccc(Cl)cc1)NCc1ccc2c(c1)OCO2	0	3	25*	-2	3	2
CCOC(=O)Cn1c(=O)oc2cc(S(=O)(=O)N(C)c3cccc(C)c3)ccc21	-2	1	7	-1	4	-1

Compound activity deposited in PubChem by several laboratories.
